Experimental data from ChEMBL document CHEMBL1134010, “Syntheses and antifungal activities of novel 3-amido bearing pseudomycin analogues” (Bioorg Med Chem Lett, 2001).
Converted amounts (≈) assume the structure as drawn. Positions of bridges follow the written chain, without caps; N, C: chain ends. Non-standard residues stand in square brackets, D forms with d. Residues, ends and D or L forms follow the SMILES beside them. Groups on a side chain read outwards from the residue. *: point of attachment. Tetradecanoyl(3R-OH) = CCCCCCCCCCC[C@@H](O)CC(=O)*; Asp(3S-OH) = N[C@H](C(=O)O)[C@H](O)C(=O)O; Thr(4-Cl) = N[C@H](C(=O)O)[C@H](O)CCl; aThr = C[C@H](O)[C@H](N)C(=O)O; dDab = NCC[C@@H](N)C(=O)O; Dab = NCC[C@H](N)C(=O)O; Dhb = C/C=C(\N)C(=O)O

Assays:
Assay type in all cases: functional
Cryptococcus neoformans = assay: In vitro minimum inhibitory concentration (MIC) against Cryptococcus neoformans.
How it was run: (§1)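 Tested against Candida albicans, Cryptococcus neoformans and Aspergillus fumigatus, with PSB as positive control. MIC is taken as the lowest drug concentration giving 90–100% inhibition of visible growth relative to drug-free controls.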

Aspergillus fumigatus = assay: In vitro minimum inhibitory concentration (MIC) against Aspergillus fumigatus.; how it was run: as §1
Candida albicans [1] = assay: In vitro minimum inhibitory concentration (MIC) against Candida albicans.; how it was run: as §1
Candida albicans [2] = assay: In vivo efficacy against murine Candidiasis dosed four times by intraperitoneal administration post-infection using Reed and Muench method.; conditions: ip
How it was run: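 Systemic candidiasis in mice, with PSB and amphotericin B as positive controls. Analogues were given at 20, 10 and 5 mg/kg, four doses at 0, 4, 24 and 48 post-infection. ED50 is the dose giving 50% survival relative to untreated infected animals, calculated by the Reed and Muench method.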

SMILES | MIC (Cryptococcus neoformans) [µg/mL] | MIC (Aspergillus fumigatus) [µg/mL] | MIC (Candida albicans [1]) [µg/mL] | ED50 (Candida albicans [2]) [mg/kg]
C/C=C1\NC(=O)[C@H]([C@H](C)O)NC(=O)[C@H](CCN)NC(=O)[C@H](CCCCN)NC(=O)[C@H](CC(=O)NCCC(C)C)NC(=O)[C@@H](CCN)NC(=O)[C@@H](NC(=O)C[C@H](O)CCCCCCCCCCC)COC(=O)[C@H]([C@H](O)CCl)NC(=O)[C@H]([C@H](O)C(=O)O)NC1=O | < 0.01 | > 20 | 0.312 (≈ 0.244 µM) | 10.9
C/C=C1\NC(=O)[C@H]([C@H](C)O)NC(=O)[C@H](CCN)NC(=O)[C@H](CCCCN)NC(=O)[C@H](CC(=O)NCCCN(C)C)NC(=O)[C@@H](CCN)NC(=O)[C@@H](NC(=O)C[C@H](O)CCCCCCCCCCC)COC(=O)[C@H]([C@H](O)CCl)NC(=O)[C@H]([C@H](O)C(=O)O)NC1=O | < 0.01 | 10 (≈ 7.74 µM) | 10 (≈ 7.74 µM) | < 5
C/C=C1\NC(=O)[C@H]([C@H](C)O)NC(=O)[C@H](CCN)NC(=O)[C@H](CCCCN)NC(=O)[C@H](CC(=O)NCCCCC)NC(=O)[C@@H](CCN)NC(=O)[C@@H](NC(=O)C[C@H](O)CCCCCCCCCCC)COC(=O)[C@H]([C@H](O)CCl)NC(=O)[C@H]([C@H](O)C(=O)O)NC1=O | < 0.01 | > 20 | 0.312 (≈ 0.244 µM) | 8.5
C/C=C1\NC(=O)[C@H]([C@H](C)O)NC(=O)[C@H](CCN)NC(=O)[C@H](CCCCN)NC(=O)[C@H](CC(=O)NCCCCCC)NC(=O)[C@@H](CCN)NC(=O)[C@@H](NC(=O)C[C@H](O)CCCCCCCCCCC)COC(=O)[C@H]([C@H](O)CCl)NC(=O)[C@H]([C@H](O)C(=O)O)NC1=O | 0.156 (≈ 0.121 µM) | > 20 | 5 (≈ 3.87 µM) | > 12
C/C=C1\NC(=O)[C@H]([C@H](C)O)NC(=O)[C@H](CCN)NC(=O)[C@H](CCCCN)NC(=O)[C@H](CC(=O)NCCCCN(C)C)NC(=O)[C@@H](CCN)NC(=O)[C@@H](NC(=O)C[C@H](O)CCCCCCCCCCC)COC(=O)[C@H]([C@H](O)CCl)NC(=O)[C@H]([C@H](O)C(=O)O)NC1=O | < 0.01 | 5 (≈ 3.83 µM) | 20 (≈ 15.3 µM) | < 5
C/C=C1\NC(=O)[C@H]([C@H](C)O)NC(=O)[C@H](CCN)NC(=O)[C@H](CCCCN)NC(=O)[C@H](CC(=O)NCC)NC(=O)[C@@H](CCN)NC(=O)[C@@H](NC(=O)C[C@H](O)CCCCCCCCCCC)COC(=O)[C@H]([C@H](O)CCl)NC(=O)[C@H]([C@H](O)C(=O)O)NC1=O | 0.156 (≈ 0.126 µM) | 20 (≈ 16.2 µM) | 0.625 (≈ 0.506 µM) | –
C/C=C1\NC(=O)[C@H]([C@@H](C)O)NC(=O)[C@H](CCN)NC(=O)[C@H](CCCCN)NC(=O)[C@H](CC(=O)N[C@@H](Cc2c[nH]cn2)C(=O)OC)NC(=O)[C@@H](CCN)NC(=O)[C@@H](NC(=O)C[C@H](O)CCCCCCCCCCC)COC(=O)[C@H]([C@H](O)CCl)NC(=O)[C@H]([C@H](O)C(=O)O)NC1=O | < 0.01 | 20 (≈ 14.7 µM) | 0.312 (≈ 0.23 µM) | < 5
C/C=C1\NC(=O)[C@H]([C@H](C)O)NC(=O)[C@H](CCN)NC(=O)[C@H](CCCCN)NC(=O)[C@H](CC(=O)NC)NC(=O)[C@@H](CCN)NC(=O)[C@@H](NC(=O)C[C@H](O)CCCCCCCCCCC)COC(=O)[C@H]([C@H](O)CCl)NC(=O)[C@H]([C@H](O)C(=O)O)NC1=O | 0.312 (≈ 0.256 µM) | > 20 | 5 (≈ 4.1 µM) | 7.4
C/C=C1\NC(=O)[C@H]([C@H](C)O)NC(=O)[C@H](CCN)NC(=O)[C@H](CCCCN)NC(=O)[C@H](CC(=O)NCC(=O)OC)NC(=O)[C@@H](CCN)NC(=O)[C@@H](NC(=O)C[C@H](O)CCCCCCCCCCC)COC(=O)[C@H]([C@H](O)CCl)NC(=O)[C@H]([C@H](O)C(=O)O)NC1=O ({Tetradecanoyl(3R-OH)}-S[dDab]D([Gly-OMe])K[Dab][aThr][Dhb][Asp(3S-OH)][Thr(4-Cl)]; ester 1-C) | 0.01 (≈ 0.00782 µM) | 20 (≈ 15.6 µM) | 1 (≈ 0.782 µM) | < 5
